Here are results for 12 compounds from PMC4452124 (Toxicology research, 2014).

SMILES strings stand for the structures. Where two headings read alike, the source gives them in different places.

A word on the CC50: it is the concentration that lowers cell viability or growth by half. A low value points to greater toxicity to the cells.

Data set [1] addresses T1, human BCRP (Homo sapiens, UniProt Q9UNQ0).
T1 sequence (Q9UNQ0 1-655): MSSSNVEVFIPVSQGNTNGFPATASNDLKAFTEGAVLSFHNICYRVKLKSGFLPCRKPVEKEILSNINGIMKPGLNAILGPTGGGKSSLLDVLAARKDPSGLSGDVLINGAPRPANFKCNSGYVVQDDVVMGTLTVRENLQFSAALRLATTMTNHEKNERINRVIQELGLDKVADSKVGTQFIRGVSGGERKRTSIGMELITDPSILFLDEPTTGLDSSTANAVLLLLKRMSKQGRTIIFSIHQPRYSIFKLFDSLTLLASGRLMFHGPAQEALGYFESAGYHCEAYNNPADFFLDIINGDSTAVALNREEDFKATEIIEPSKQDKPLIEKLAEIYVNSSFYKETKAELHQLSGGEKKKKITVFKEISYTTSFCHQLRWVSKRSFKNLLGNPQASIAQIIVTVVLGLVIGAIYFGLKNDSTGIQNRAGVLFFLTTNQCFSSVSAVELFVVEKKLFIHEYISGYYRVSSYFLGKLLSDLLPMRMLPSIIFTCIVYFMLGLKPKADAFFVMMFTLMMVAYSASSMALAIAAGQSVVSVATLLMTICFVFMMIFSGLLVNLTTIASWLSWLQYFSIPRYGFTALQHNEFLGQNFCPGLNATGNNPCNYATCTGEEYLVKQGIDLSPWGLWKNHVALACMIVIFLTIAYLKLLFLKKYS
Put plainly: biochemical.

Data set [2] concerns the target T1, human BCRP. The data set can be described thus: biochemical. The source holds these as a separate data set.
The target in data set [3] is T2, BCRP in BeWo cells (Homo sapiens, UniProt Q9UNQ0).
T2 sequence (Q9UNQ0 1-655): T1 sequence (Q9UNQ0 1-655)

The test system of another data set is BCRP (Q141K variant). The data set can be described thus: alamarBlue cell viability, HEK cells expressing Q141K BCRP. Type of data set: cell-based. Conditions: human.
Data set [4] is described as follows: alamarBlue cell viability, HEK cells expressing empty vector. Conditions: human. Format: cell-based. Background: Resazurin is reduced to fluorescent resorufin, in cell work by metabolically active cells.
For a further data set, the system named is BCRP (wild-type). The data set can be described thus: alamarBlue cell viability, HEK cells expressing WT BCRP. Format: cell-based. To be noted: human.
A further data set concerns the target T3, Bcrp (Mus musculus, UniProt Q7TMS5).
T3 sequence (Q7TMS5 1-657): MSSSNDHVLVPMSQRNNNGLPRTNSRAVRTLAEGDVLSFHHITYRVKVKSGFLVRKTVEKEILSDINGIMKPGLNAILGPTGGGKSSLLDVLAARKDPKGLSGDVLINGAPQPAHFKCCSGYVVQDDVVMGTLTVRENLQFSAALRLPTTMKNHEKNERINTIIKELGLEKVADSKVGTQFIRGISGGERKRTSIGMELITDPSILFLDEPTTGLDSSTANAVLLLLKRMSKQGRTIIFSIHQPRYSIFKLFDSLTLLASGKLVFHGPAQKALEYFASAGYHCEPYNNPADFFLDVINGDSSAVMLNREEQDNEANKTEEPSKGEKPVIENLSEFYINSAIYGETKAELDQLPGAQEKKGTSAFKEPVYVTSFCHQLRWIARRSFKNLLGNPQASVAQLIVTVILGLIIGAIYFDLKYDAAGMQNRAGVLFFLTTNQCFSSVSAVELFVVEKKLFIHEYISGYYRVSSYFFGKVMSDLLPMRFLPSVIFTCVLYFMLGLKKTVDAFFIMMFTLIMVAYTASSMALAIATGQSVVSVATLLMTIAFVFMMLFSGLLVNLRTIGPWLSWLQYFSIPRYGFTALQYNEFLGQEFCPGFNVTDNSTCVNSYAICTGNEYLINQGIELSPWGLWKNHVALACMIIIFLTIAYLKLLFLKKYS
The data set can be described thus: Pilot study of plasma zearalenone in Bcrp-null versus wild-type mice. Type of data set: in vivo. Conditions: after oral dosing, pilot studies, data not shown.

Data set [5] relates to BCRP protein expression in BeWo cells. The data set can be described thus: Western blot of BCRP protein in BeWo cells after zearalenone exposure. Type of data set: cell-based, human. To be noted: 48 h, 1 or 10 μM. The method, boiled down:
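BeWo choriocarcinoma cells grown in DMEM F-12 with 10% FBS and 1% penicillin-streptomycin at 37°C, 5% CO2, used at 80–90% confluence, then exposed to test compound (0, 1 or 10 μM). Lysate protein measured by BCA; 5 μg resolved on 4–12% Bis-Tris SDS gels and probed for BCRP (~72 kDa), with β-actin as loading control. Bands semi-quantified.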
In general terms: In western blotting, separated proteins are transferred to a membrane and probed.

The target of data set [6] is T2, BCRP in BeWo cells. The data set can be described thus: Intracellular zearalenone accumulation by ELISA in BeWo cells. Type of data set: cell-based. To be noted: zearalenone 10 μM, Ko143 1 μM.
The next data set addresses T4, WT BCRP in HEK cells (Homo sapiens, UniProt Q9UNQ0).
T4 sequence (Q9UNQ0 1-655): T1 sequence (Q9UNQ0 1-655)
The data set can be described thus: Hoechst 33342 fluorescent substrate transport assay in WT BCRP HEK cells. Format: cell-based. To be noted: Hoechst 33342 7 μM.

Data set [7] has as its target T1, human BCRP. Put plainly: BCRP ATPase assay, activation of baseline activity. Type of data set: biochemical. Conditions: absence of sulfasalazine.
The target in data set [8] is T1, human BCRP.
Setting [9] is: Inhibitory Concentration (IC50) Vesicle Assay, Lucifer yellow (50 μM) transport, 2 min, 37°C.
[10] abbreviates: BeWo cells, Hoechst 33342 15 μM.

On to `C#CCOS(=O)OC1CCCCC1Oc1ccc(C(C)(C)C)cc1` (stereo not drawn) [Propargite, propargite], for which the IC50 is 2.6 µM against human BCRP [1] and 31.8 µM on human BCRP [2] (setting [9]).
Turning to `COc1ccc(C(c2ccc(OC)cc2)C(Cl)(Cl)Cl)cc1` [Methoxychlor, methoxychlor], the IC50 came to 5.2 µM against human BCRP [1] and 38 µM against human BCRP [2] (setting [9]). Besides, the “Concentration that increased intracellular Hoechst 33342 fluorescence” value at BCRP in BeWo cells [3] (setting [10]) came out at 100 µM.
For `Fc1ccc([C@]2(Cn3cncn3)O[C@H]2c2ccccc2Cl)cc1` (racemic) [Epoxiconazole, epoxiconazole], the IC50 against human BCRP [1] was over 100 µM; on human BCRP [2] (setting [9]), 64.7 µM.
On to `O=C1c2c(O)ccc(O)c2C(=O)c2c(NCCNCCO)ccc(NCCNCCO)c21` [Mitoxantrone, mitoxantrone, reference compound], for which the CC50 in the data set with BCRP (Q141K variant) was 1.14 µM; in data set [4] it was 0.34 µM; with BCRP (wild-type) it was 3.19 µM.
On to `CCCN(CCOc1c(Cl)cc(Cl)cc1Cl)C(=O)n1ccnc1` [Prochloraz, prochloraz], for which the values for the IC50 on human BCRP [1] and on human BCRP [2] (setting [9]) were 42.6 µM and 18.7 µM, respectively.
The corresponding values for `CCCCC(C#N)(Cn1cncn1)c1ccc(Cl)cc1` (stereo not drawn) [Myclobutanil, myclobutanil] are 79 µM and 62.7 µM.
For the compound `C[C@H]1CCCC(=O)CCC/C=C/c2cc(O)cc(O)c2C(=O)O1` [Zearalenone, zearalenone], at Bcrp, the “Plasma zearalenone levels, Bcrp-null mice compared to wild-types” value is ~ 10 fold. For the same compound, in [5], the “Effect on BCRP protein expression” value was “did not alter BCRP protein expression”. The CC50 at 72 h turned out to be 40.6 µM in the data set with BCRP (Q141K variant), 45.6 µM in data set [4] and 171 µM with BCRP (wild-type). In addition, the IC50 against human BCRP [1] was 40.6 µM; at human BCRP [2] (setting [9]) it was 4.8 µM. For the same compound, on BCRP in BeWo cells [6], the “Increase of intracellular zearalenone levels on BCRP inhibition with Ko143” value was found to be 2.7 fold. Also, the “Concentrations that increased Hoechst accumulation” value on WT BCRP in HEK cells lay within 10 to 100 µM. Further, the “Concentration that increased intracellular Hoechst 33342 fluorescence” value on BCRP in BeWo cells [3] (setting [10]) is 50 µM.
In the case of `O=c1c(-c2ccc(O)cc2)coc2cc(O)cc(O)c12` [Genistein, genistein], the “Concentration that stimulated baseline ATPase activity” value on human BCRP [7] is at least 0.01 µM. In addition, on human BCRP [2] (Inhibitory Concentration (IC50) Vesicle Assay), the IC50 was found to be 1.9 µM. Moreover, the “Change in BCRP-mediated ATPase activity” value at human BCRP [8] is recorded as “no change in ATPase activity was detected”. Moreover, on BCRP in BeWo cells [3] (human), the “Concentration that increased intracellular Hoechst 33342 fluorescence” value is at least 10 µM and the “Increase in retention of Hoechst 33342” value is reported as 50–100%.
On to `CCC[CH2][Sn]([CH2]CCC)[CH2]CCC` [Tributyltin, tributyltin], for which the IC50 on human BCRP [2] (read-out: Inhibitory Concentration (IC50) Vesicle Assay, Lucifer yellow (50 μM) transport, 2 min, 37°C) came to 30.5 µM. Also, the “Increase in retention of Hoechst 33342” value at BCRP in BeWo cells [3] (BeWo cells) is on record as 50–100%. Moreover, at BCRP in BeWo cells [3] (setting [10]), the “Concentration that increased intracellular Hoechst 33342 fluorescence” value was at least 10 µM.
On to `CC(C)(c1ccc(O)cc1)c1ccc(O)cc1` [Bisphenol A, bisphenol A], for which the IC50 on human BCRP [1] is over 100 µM; at human BCRP [2] (setting [9]), 55.5 µM. Further, the “Concentration that increased intracellular Hoechst 33342 fluorescence” value on BCRP in BeWo cells [3] (setting [10]) came out at 50 µM.
In the case of `CCCC1COC(Cn2cncn2)(c2ccc(Cl)cc2Cl)O1` (stereo not drawn) [Propiconazole, propiconazole], the IC50 at human BCRP [1] came out at 63.6 µM; against human BCRP [2] (setting [9]), 51.3 µM.
The corresponding values for `CC(C)(C)C(O)(CCc1ccc(Cl)cc1)Cn1cncn1` (stereo not drawn) [Tebuconazole, tebuconazole] are over 100 µM and 41.1 µM.
